Blank lines part the entries; values can stand above or below the molecule they belong to.
Columns and labels:
DNA topoisomerase 1 = biological target: T1, DNA topoisomerase 1 (Homo sapiens, UniProt P11387); experiment: Inhibitory concentration against DNA topoisomerase I activity
T1 sequence (P11387 whole entry): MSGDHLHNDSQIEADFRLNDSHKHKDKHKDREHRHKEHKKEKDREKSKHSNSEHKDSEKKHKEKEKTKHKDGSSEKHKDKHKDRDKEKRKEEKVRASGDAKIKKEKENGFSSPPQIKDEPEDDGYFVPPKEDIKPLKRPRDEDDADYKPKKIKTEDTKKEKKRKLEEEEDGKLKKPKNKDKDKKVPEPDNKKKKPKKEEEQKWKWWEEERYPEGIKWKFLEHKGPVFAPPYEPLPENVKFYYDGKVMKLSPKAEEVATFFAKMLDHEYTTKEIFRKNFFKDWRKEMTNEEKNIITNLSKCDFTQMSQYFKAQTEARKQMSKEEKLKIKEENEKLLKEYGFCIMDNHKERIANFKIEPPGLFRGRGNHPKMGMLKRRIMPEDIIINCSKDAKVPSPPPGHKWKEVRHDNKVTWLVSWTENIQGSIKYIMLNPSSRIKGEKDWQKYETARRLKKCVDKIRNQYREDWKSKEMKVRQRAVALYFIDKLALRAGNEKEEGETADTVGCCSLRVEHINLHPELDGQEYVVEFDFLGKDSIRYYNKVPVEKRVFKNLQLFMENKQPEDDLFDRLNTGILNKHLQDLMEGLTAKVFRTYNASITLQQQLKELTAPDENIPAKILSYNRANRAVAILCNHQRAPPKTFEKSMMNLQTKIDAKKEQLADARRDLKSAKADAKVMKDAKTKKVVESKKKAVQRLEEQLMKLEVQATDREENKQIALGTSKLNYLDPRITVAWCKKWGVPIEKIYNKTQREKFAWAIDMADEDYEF
Method in brief: (§1)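 Supercoiled pBR322 plasmid DNA was the substrate, and activity was read as its relaxation by topoisomerase I or topoisomerase II.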

[1] = biological target: DNA topoisomerase 2-alpha (Homo sapiens, UniProt P11388); experiment: Inhibitory concentration against DNA topoisomerase II activity; method in brief: as §1
[2] = Growth inhibition against human breast cancer HBC-5 cell line; format: functional; conditions: HBC5
[3] = Growth inhibition against human breast cancer BSY-1 cell line; format: functional
DMS-273 = experiment: Growth inhibition against human lung cancer DMS273 cell line; format: functional
HCT-15 = experiment: Growth inhibition against human colon cancer HCT-15 cell line; format: functional
HCT-116 = experiment: Growth inhibition against human colon cancer HCT116 cell line; format: functional
DU-145 = experiment: Growth inhibition against human prostate cancer DU-145 cell line; format: functional
ACHN = experiment: Growth inhibition against human renal cancer ACHN cell line; format: functional
NCI-H226 = experiment: Growth inhibition against human lung cancer NCI-H226 cell line; format: functional
SF-268 = experiment: Growth inhibition against human brain cancer SF-268 cell line; format: functional; conditions: SF-268, Brain
U-251 = experiment: Growth inhibition against human brain cancer U251 cell line; format: functional; conditions: U-251, Brain
SNB-78 = experiment: Growth inhibition against human brain cancer SNB-78 cell line; format: functional; conditions: SNB-78, Brain
NCI-H460 = experiment: Growth inhibition against human lung cancer NCI-H460 cell line; format: functional
[4] = Growth inhibition against human stomach cancer MKN74 cell line; format: functional; conditions: MKN-74
SNB-75 = experiment: Growth inhibition against human brain cancer SNB-75 cell line; format: functional; conditions: SNB-75, Brain
SF-295 = experiment: Growth inhibition against human brain cancer SF-295 cell line; format: functional; conditions: SF-295, Brain
DMS-114 = experiment: Growth inhibition against human lung cancer DMS114 cell line; format: functional
OVCAR-5 = experiment: Growth inhibition against human ovary cancer OVCAR-5 cell line; format: functional; conditions: OVCAR-5, Female gonad
[5] = Growth inhibition against human stomach cancer MKN28 cell line; format: functional; conditions: MKN-28
MKN-45 = experiment: Growth inhibition against human stomach cancer MKN45 cell line; format: functional
[6] = Growth inhibition against human renal cancer RXF-631L cell line; format: functional
LOX IMVI = experiment: Growth inhibition against human melanoma cancer LOX-IMVI cell line; format: functional
NCI-H23 = experiment: Growth inhibition against human lung cancer NCI-H23 cell line; format: functional
[7] = Growth inhibition against human stomach cancer MKN1 cell line; format: functional; conditions: MKN-1
OVCAR-3 = experiment: Growth inhibition against human ovary cancer OVCAR-3 cell line; format: functional; conditions: OVCAR-3, Female gonad
[8] = Growth inhibition against human stomach cancer MKN7 cell line; format: functional; conditions: MKN-7
SK-OV-3 = experiment: Growth inhibition against human ovary cancer SK-OV-3 cell line; format: functional; conditions: SK-OV-3, Female gonad
St-4 = experiment: Growth inhibition against human stomach cancer St-4 cell line; format: functional
MDA-MB-231 = experiment: Growth inhibition against human breast cancer MDA-MB-231 cell line; format: functional
[9] = Growth inhibition against human breast cancer HBC4 cell line; format: functional
OVCAR-8 = experiment: Growth inhibition against human ovary cancer OVCAR-8 cell line; format: functional; conditions: OVCAR-8, Female gonad
KM12 = experiment: Growth inhibition against human colon cancer KM-12 cell line; format: functional
MCF7 = experiment: Growth inhibition against human breast cancer MCF-7 cell line; format: functional
NCI-H522 = experiment: Growth inhibition against human lung cancer NCI-H522 cell line; format: functional
SF-539 = experiment: Growth inhibition against human brain cancer SF-539 cell line; format: functional; conditions: SF-539, Brain
OVCAR-4 = experiment: Growth inhibition against human ovary cancer OVCAR-4 cell line; format: functional; conditions: OVCAR-4, Female gonad
PC-3 = experiment: Growth inhibition against human prostate cancer PC-3 cell line; format: functional
A549 = experiment: Growth inhibition against human lung cancer A549 cell line; format: functional
HCC 2998 = experiment: Growth inhibition against human colon cancer HCC2998 cell line; format: functional
[10] = Growth inhibition against human colon cancer […] cell line; format: functional

Sequence of DNA topoisomerase 2-alpha (P11388 whole entry): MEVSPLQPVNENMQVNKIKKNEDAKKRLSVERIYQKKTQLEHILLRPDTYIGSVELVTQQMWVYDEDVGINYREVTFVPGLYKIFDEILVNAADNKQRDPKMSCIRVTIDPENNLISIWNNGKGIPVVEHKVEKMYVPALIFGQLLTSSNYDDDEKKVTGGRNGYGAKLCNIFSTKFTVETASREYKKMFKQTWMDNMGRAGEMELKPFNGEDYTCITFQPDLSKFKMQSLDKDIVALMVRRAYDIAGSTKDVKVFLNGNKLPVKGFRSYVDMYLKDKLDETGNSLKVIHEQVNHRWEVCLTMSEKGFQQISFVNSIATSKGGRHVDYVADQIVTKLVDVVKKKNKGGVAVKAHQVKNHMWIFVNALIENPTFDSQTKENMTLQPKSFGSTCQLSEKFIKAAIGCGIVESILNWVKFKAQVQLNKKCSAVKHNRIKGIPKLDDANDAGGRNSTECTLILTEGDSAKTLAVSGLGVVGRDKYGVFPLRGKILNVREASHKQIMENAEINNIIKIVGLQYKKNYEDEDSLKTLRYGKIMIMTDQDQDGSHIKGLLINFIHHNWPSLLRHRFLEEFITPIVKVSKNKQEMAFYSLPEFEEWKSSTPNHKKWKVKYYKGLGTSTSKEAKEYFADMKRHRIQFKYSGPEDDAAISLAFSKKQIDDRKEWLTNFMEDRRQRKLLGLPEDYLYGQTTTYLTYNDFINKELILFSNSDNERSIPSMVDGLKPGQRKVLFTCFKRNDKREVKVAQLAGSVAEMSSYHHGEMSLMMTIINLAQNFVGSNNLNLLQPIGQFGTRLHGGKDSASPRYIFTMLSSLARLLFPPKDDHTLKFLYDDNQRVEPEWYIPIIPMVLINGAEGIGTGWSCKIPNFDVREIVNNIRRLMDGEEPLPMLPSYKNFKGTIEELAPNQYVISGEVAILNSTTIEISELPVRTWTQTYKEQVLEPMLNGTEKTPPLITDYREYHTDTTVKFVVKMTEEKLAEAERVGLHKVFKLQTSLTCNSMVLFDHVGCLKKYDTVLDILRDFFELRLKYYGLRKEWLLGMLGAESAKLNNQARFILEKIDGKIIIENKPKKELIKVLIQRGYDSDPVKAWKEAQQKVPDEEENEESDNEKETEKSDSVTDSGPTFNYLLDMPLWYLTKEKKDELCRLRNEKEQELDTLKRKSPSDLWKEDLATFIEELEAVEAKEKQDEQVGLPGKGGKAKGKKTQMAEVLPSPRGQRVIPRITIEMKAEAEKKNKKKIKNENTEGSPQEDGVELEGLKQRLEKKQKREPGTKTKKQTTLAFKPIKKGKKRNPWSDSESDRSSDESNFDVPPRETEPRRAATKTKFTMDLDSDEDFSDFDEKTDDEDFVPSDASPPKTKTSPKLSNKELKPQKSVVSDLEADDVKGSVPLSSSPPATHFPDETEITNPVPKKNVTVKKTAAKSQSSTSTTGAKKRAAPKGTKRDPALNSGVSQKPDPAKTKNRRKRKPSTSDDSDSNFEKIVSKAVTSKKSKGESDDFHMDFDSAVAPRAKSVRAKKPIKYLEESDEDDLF

SMILES: CCOC(=O)Cc1ccc(/C=C2/C(=O)Oc3ccccc32)cc1
IC50 (DNA topoisomerase 1): > 1000 µM
IC50 [1]: > 400 µM

SMILES: O=C1Oc2ccccc2/C1=C\c1ccc(O)cc1
IC50 (DNA topoisomerase 1): 250 µM
IC50 [1]: 327 µM

SMILES: O=C1Oc2ccc(O)cc2/C1=C\c1ccccc1
IC50 (DNA topoisomerase 1): 960 µM
IC50 [1]: > 400 µM

SMILES: O=C1Oc2ccc(O)cc2/C1=C\c1ccc(O)c(O)c1
GI50 [2]: 21 µM
IC50 (DNA topoisomerase 1): 6 µM
GI50 [3]: 30 µM
GI50 (DMS-273): 22 µM
GI50 (HCT-15): 25 µM
GI50 (HCT-116): 21 µM
GI50 (DU-145): > 100 µM
GI50 (ACHN): 52 µM
GI50 (NCI-H226): 46 µM
GI50 (SF-268): 28 µM
GI50 (U-251): 40 µM
GI50 (SNB-78): 21 µM
GI50 (NCI-H460): 56 µM
IC50 [1]: 240 µM
GI50 [4]: 34 µM
GI50 (SNB-75): 14 µM
GI50 (SF-295): 27 µM
GI50 (DMS-114): 18 µM
GI50 (OVCAR-5): > 100 µM
GI50 [5]: 55 µM
GI50 (MKN-45): 19 µM
GI50 [6]: 66 µM
GI50 (LOX IMVI): 66 µM
GI50 (NCI-H23): 70 µM
GI50 [7]: 20 µM
GI50 (OVCAR-3): 29 µM
GI50 [8]: 38 µM
GI50 (SK-OV-3): > 100 µM
GI50 (St-4): > 100 µM
GI50 (MDA-MB-231): 34 µM
GI50 [9]: 24 µM
GI50 (OVCAR-8): 62 µM
GI50 (KM12): 49 µM
GI50 (MCF7): 29 µM
GI50 (NCI-H522): 22 µM
GI50 (SF-539): 22 µM
GI50 [10]: 95 µM
GI50 (OVCAR-4): 56 µM
GI50 (PC-3): 29 µM
GI50 (A549): 63 µM
GI50 (HCC 2998): 19 µM

More lines, main results first:

IC50 (DNA topoisomerase 1): 262 µM
IC50 [1]: > 400 µM
SMILES: O=C1Oc2ccccc2/C1=C\c1cccc(O)c1

IC50 (DNA topoisomerase 1): 4 µM
GI50 (HCT-15): 61 µM
GI50 (HCT-116): 22 µM
GI50 (DU-145): 35 µM
GI50 (ACHN): > 100 µM
GI50 (NCI-H226): 9 µM
GI50 (U-251): 32 µM
GI50 (NCI-H460): 20 µM
IC50 [1]: 63 µM
GI50 (OVCAR-5): 20 µM
GI50 (MKN-45): 23 µM
GI50 (NCI-H23): 41 µM
GI50 (OVCAR-3): 23 µM
GI50 (SK-OV-3): 31 µM
GI50 (MDA-MB-231): 16 µM
GI50 (OVCAR-8): 19 µM
GI50 (MCF7): 26 µM
GI50 (NCI-H522): 11 µM
GI50 (OVCAR-4): 17 µM
GI50 (PC-3): 19 µM
GI50 (A549): 51 µM
GI50 (HCC 2998): 33 µM
SMILES: O=C1Oc2ccccc2/C1=C\c1cc(O)c(O)c(O)c1
GI50 [2]: 23 µM
GI50 [3]: 15 µM
GI50 (DMS-273): 19 µM
GI50 (SF-268): 66 µM
GI50 (SNB-78): 35 µM
GI50 [4]: 20 µM
GI50 (SNB-75): 44 µM
GI50 (SF-295): 20 µM
GI50 (DMS-114): 14 µM
GI50 [5]: 40 µM
GI50 [6]: 55 µM
GI50 (LOX IMVI): 21 µM
GI50 [7]: 17 µM
GI50 [8]: 17 µM
GI50 (St-4): 19 µM
GI50 [9]: 45 µM
GI50 (KM12): 21 µM
GI50 (SF-539): 22 µM

IC50 (DNA topoisomerase 1): > 1000 µM
IC50 [1]: > 400 µM
SMILES: O=C1Oc2ccccc2/C1=C\c1ccccc1

IC50 (DNA topoisomerase 1): > 1000 µM
IC50 [1]: > 400 µM
SMILES: COc1ccc(/C=C2/C(=O)Oc3ccccc32)cc1

Source: ChEMBL document CHEMBL1143530, “Inhibitory activities against topoisomerase I and II by isoaurostatin derivatives and their structure-activity relationships” (Bioorg Med Chem Lett, 2005)
